Calls of active or inactive are those of the source. The rule behind the calls is not given here.
Key:
[1] = Cytotoxicity against human 518A2 cells after 24 hrs by MTT assay; assay type: functional, cell-based; settings: 518A2, 24 h
Summary of the method: (§1)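 MTT assay. Cells seeded and cultured 24 h, then exposed to compound for 24, 48 or 72 h. MTT added to a final 0.05% (HL-60, 518A2) or 0.1% (KB-V1, MCF-7) for 2 h. Formazan dissolved in 10% SDS/DMSO with 0.6% acetic acid; absorbance read at 570 nm against 630 nm background. Viability taken relative to untreated controls (100%). IC50 from concentration-response curves, mean ± SD of four independent experiments.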

[2] = Cytotoxicity against human 518A2 cells after 48 hrs by MTT assay; assay type: functional, cell-based; settings: 518A2, 48 h; summary of the method: as §1
[3] = Cytotoxicity against human 518A2 cells after 72 hrs by MTT assay; assay type: functional, cell-based; settings: 518A2, 72 h; summary of the method: as §1
HL-60 [4] = experiment: Cytotoxicity against human HL60 cells after 24 hrs by MTT assay; assay type: functional, cell-based; settings: HL-60, 24 h; summary of the method: as §1
HL-60 [5] = experiment: Cytotoxicity against human HL60 cells after 48 hrs by MTT assay; assay type: functional, cell-based; settings: HL-60, 48 h; summary of the method: as §1
HL-60 [6] = experiment: Cytotoxicity against human HL60 cells after 72 hrs by MTT assay; assay type: functional, cell-based; settings: HL-60, 72 h; summary of the method: as §1
[7] = Cytotoxicity against human vinblastine-resistant KBV1 cells after 24 hrs by MTT assay; assay type: functional, cell-based; settings: KB-V1, 24 h; summary of the method: as §1
[8] = Cytotoxicity against human vinblastine-resistant KBV1 cells after 48 hrs by MTT assay; assay type: functional, cell-based; settings: KB-V1, 48 h; summary of the method: as §1
[9] = Cytotoxicity against human vinblastine-resistant KBV1 cells after 72 hrs by MTT assay; assay type: functional, cell-based; settings: KB-V1, 72 h; summary of the method: as §1
MCF7 [10] = experiment: Cytotoxicity against human topotecan-resistant MCF7 cells after 24 hrs by MTT assay; assay type: functional, cell-based; settings: MCF7, 24 h; summary of the method: as §1
MCF7 [11] = experiment: Cytotoxicity against human topotecan-resistant MCF7 cells after 48 hrs by MTT assay; assay type: functional, cell-based; settings: MCF7, 48 h; summary of the method: as §1
MCF7 [12] = experiment: Cytotoxicity against human topotecan-resistant MCF7 cells after 72 hrs by MTT assay; assay type: functional, cell-based; settings: MCF7, 72 h; summary of the method: as §1
[13] = Cytotoxicity against human vinblastine-resistant KBV1 cells after 72 hrs by MTT assay in presence of 24 mM ABC transporter inhibitor verapamil hydrochloride; assay type: functional, cell-based; settings: KB-V1, 72 h, in the assay text read “24 uM” for “24 mM”
Summary of the method: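 MTT viability assay on P-gp-overexpressing KB-V1/Vbl cells with 24 µM verapamil hydrochloride added before the compound; 72 h exposure. Formazan read at 570/630 nm relative to untreated controls. IC50 from concentration-response curves, mean ± SD of four independent experiments.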

MCF7 [14] = experiment: Cytotoxicity against human topotecan-resistant MCF7 cells after 72 hrs by MTT assay in presence of […] BCRP inhibitor fumitremorgin C; assay type: functional, cell-based; settings: MCF7, 72 h
Summary of the method: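 MCF-7/Topo cells grown in E-MEM with 2.2 g/L NaHCO₃, 110 mg/L sodium pyruvate and 5% FCS. Cells were seeded, cultured 24 h, given fumitremorgin C, then exposed to compound for 72 h. MTT was added (final 0.1%) for 2 h, medium discarded, and formazan dissolved in 10% SDS/DMSO with 0.6% acetic acid. A570 (630 background) read versus untreated controls; IC50 from concentration-response curves; four independent experiments, mean ± SD.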

[15] = Ratio of IC50 for human vinblastine-resistant KBV1 cells in presence of […] ABC transporter inhibitor verapamil hydrochloride to IC50 for human vinblastine-resistant KBV1 cells; assay type: functional
Summary of the method: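 MTT assay in P-gp-overexpressing KB-V1/Vbl cells grown in D-MEM with 10% FCS and antibiotics. Cells were seeded and cultured 24 h, verapamil hydrochloride was optionally added, and compound exposure ran 24, 48 or 72 h. MTT was added to 0.1% final for 2 h. After the medium was discarded, formazan was dissolved in 10% SDS/DMSO with 0.6% acetic acid and read at 570 nm (630 nm background). IC50 came from concentration-response curves, four independent experiments, and the ratio is IC50 with inhibitor over IC50 without.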

HL-60 [16] = experiment: Induction of apoptosis in human HL60 cells assessed as DNA ladder formation at 5 uM after 24 hrs by agarose gel electrophoresis; assay type: functional, cell-based
Summary of the method: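 HL-60 cells incubated with 5 µM compound for 24 h, then examined for DNA ladder patterns.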

HL-60 [17] = experiment: Induction of apoptosis in human HL60 cells assessed as increase of caspase 3 activity at 5 uM after 1 to 24 hrs by luminometric assay; assay type: functional, cell-based
Summary of the method: (§2)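 HL-60 and 518A2 cells treated with 5 µM compound and sampled at intervals from 1 to 24 h. Lysed in 50 mM Tris-HCl pH 7.4, 150 mM NaCl, 1% Triton X-100 with protease inhibitors for 15 min at 4 °C, spun at 800 g. Protein measured by Bradford. Caspase-3/7, -8 and -9 activities read with luminogenic peptide substrates; reported as relative luminescence.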

HL-60 [18] = experiment: Induction of apoptosis in human HL60 cells assessed as increase of caspase 8 activity at 5 uM after 1 to 24 hrs by luminometric assay; assay type: functional, cell-based; summary of the method: as §2
HL-60 [19] = experiment: Induction of apoptosis in human HL60 cells assessed as increase of caspase 9 activity at 5 uM after 1 to 24 hrs by luminometric assay; assay type: functional, cell-based
Summary of the method: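 HL-60 leukaemia cells were treated with test compound and sampled at intervals from 1 to 24 h. Protein was measured by Bradford. Caspase-9 (Caspase-Glo 8 for line 1) was read from a luminogenic peptide substrate as relative luminescence.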

518A2 [20] = experiment: Induction of apoptosis in human 518A2 cells assessed as increase of caspase 3 activity at 5 uM after 1 to 24 hrs by luminometric assay; assay type: functional, cell-based; summary of the method: as §2
518A2 [21] = experiment: Induction of apoptosis in human 518A2 cells assessed as increase of caspase 8 activity at 5 uM after 1 to 24 hrs by luminometric assay; assay type: functional, cell-based; summary of the method: as §2
518A2 [22] = experiment: Induction of apoptosis in human 518A2 cells assessed as increase of caspase 9 activity at 5 uM after 1 to 24 hrs by luminometric assay; assay type: functional, cell-based; summary of the method: as §2
518A2 [23] = experiment: Induction of apoptosis in human 518A2 cells assessed as increase of caspase 9 activity at 5 uM after 2 hrs by luminometric assay; assay type: functional, cell-based; summary of the method: as §2
518A2 [24] = experiment: Induction of apoptosis in human 518A2 cells assessed as increase of ratio of Bax to Bcl-2 mRNA expression at 5 uM after 6 to 18 hrs by RT-PCR analysis; assay type: functional, cell-based
Summary of the method: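 518A2 cells exposed to 5 µM compound for 6 h or 18 h. bax and bcl-2 mRNA quantified by real-time PCR, normalised to GAPDH, and expressed as the bax/bcl-2 ratio.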

518A2 [25] = experiment: Induction of apoptosis in human 518A2 cells assessed as appearance of intact mitochondria in cytosol at 5 uM after 6 hrs using JC1 dye relative to control; assay type: functional
Summary of the method: (§3)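 Mitochondrial membrane potential measured with JC-1. Cells exposed to 5 µM compound for 6 or 18 h, pelleted at 400 g, stained with 0.2× JC-1 at 37 °C for 15 min (HL-60) or 35 min (518A2), washed and resuspended in PBS. Red fluorescence (ex 585/em 590 nm) and green (ex 510/em 527 nm) read; red/green ratio relative to untreated controls (100%). Mean ± SD, four independent experiments.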

518A2 [26] = experiment: Induction of apoptosis in human 518A2 cells assessed as appearance of intact mitochondria in cytosol at 5 uM after 18 hrs using JC1 dye relative to control; assay type: functional; summary of the method: as §3
HL-60 [27] = experiment: Induction of apoptosis in human HL60 cells assessed as appearance of intact mitochondria in cytosol at 5 uM after 6 hrs using JC1 dye relative to control; assay type: functional; summary of the method: as §3
HL-60 [28] = experiment: Induction of apoptosis in human HL60 cells assessed as appearance of intact mitochondria in cytosol at 5 uM after 18 hrs using JC1 dye relative to control; assay type: functional; summary of the method: as §3
[29] = Cytotoxicity against human 518A2 cells assessed as increase in ROS production at 5 uM after 24 hrs by NBT reduction assay relative to control; assay type: functional
Summary of the method: (§4)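 NBT assay. HL-60 cells (0.5×10⁶/mL) or trypsinised 518A2 cells (5×10⁴/mL) pre-incubated 24 h at 37 °C, then given compound at a final 5 µM for 24 or 72 h. Medium removed; cells incubated with 0.1% NBT for 1 h (HL-60) or 4 h (518A2). Diformazan dissolved in 2 M KOH/DMSO; A630 read against 405 nm. Given as % of untreated controls; double quadruplicates.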

[30] = Cytotoxicity against human 518A2 cells assessed as increase in ROS production at 5 uM after 72 hrs by NBT reduction assay relative to control; assay type: functional; summary of the method: as §4
HL-60 [31] = experiment: Cytotoxicity against human HL60 cells assessed as increase in ROS production at 5 uM after 24 hrs by NBT reduction assay relative to control; assay type: functional; summary of the method: as §4
HL-60 [32] = experiment: Cytotoxicity against human HL60 cells assessed as increase in ROS production at 5 uM after 72 hrs by NBT reduction assay relative to control; assay type: functional; summary of the method: as §4

Work on `CCCCCCCCCCCCCCCCC(=O)N/N=C(\CO)[C@]1(O)Cc2c(O)c3c(c(O)c2[C@@H](O[C@H]2C[C@H](N)[C@H](O)[C@H](C)O2)C1)C(=O)c1c(OC)cccc1C3=O.Cl` [DOXORUBICIN HEPTADECANOYL HYDRAZONE] yielded an IC50 [1] of 760 nM, an IC50 [2] of 350 nM and an IC50 [3] of 110 nM. The IC50 (HL-60 [4]) was 1400 nM, the IC50 (HL-60 [5]) was 860 nM and the IC50 (HL-60 [6]) was 280 nM. It also gave an IC50 [7] of 42900 nM, an IC50 [8] of 10700 nM and an IC50 [9] of 5100 nM. The IC50 (MCF7 [10]) was 5900 nM, the IC50 (MCF7 [11]) was 3200 nM and the IC50 (MCF7 [12]) was 3000 nM. The IC50 [13] was 3700 nM, the IC50 (MCF7 [14]) was 170 nM and the “Ratio IC50” value [15] was 0.74. The Activity (HL-60 [16]) was “Active”, the Activity (HL-60 [17]) was “Active” and the Activity (HL-60 [18]) was “Active”. The Activity (HL-60 [19]) was “Active”, the Activity (518A2 [20]) was “Active” and the Activity (518A2 [21]) was “Active”. For the same molecule, the Activity (518A2 [22]) was “Active”, the Activity (518A2 [23]) was “Active” and the Activity (518A2 [24]) was “Active”. For the same molecule, the Activity (518A2 [25]) was 113%, the Activity (518A2 [26]) was 80% and the Activity (HL-60 [27]) was 94%. The Activity (HL-60 [28]) was 59%, the Activity [29] was 6.6% and the Activity [30] was 71.2%. The Activity (HL-60 [31]) was 2.8% and the Activity (HL-60 [32]) was 3.4%.

— ChEMBL document CHEMBL1157852, “Modulation of doxorubicin activity in cancer cells by conjugation with fatty acyl and terpenyl hydrazones” (Eur J Med Chem, 2010)
